{
  "source": "ChEMBL document CHEMBL4689842",
  "about": "“EUbOPEN Chemogenomics Library wave 1” (2021)",
  "type_in_all_cases": "toxicity, cell-based",
  "key": {"Fibroblast": {"tested_on": "Fibroblast", "experiment": "Incucyte cell viability with human fibroblast; also: filed as whole numbers so only -1 and 0 and 1 occur", "details": "10 µM, compound concentration 10 uM"}, "HEK-293T": {"tested_on": "HEK-293T", "experiment": "Incucyte cell viability with HEK293T; also: filed as whole numbers so only -1 and 0 and 1 occur", "details": "human, 10 µM, compound concentration 10 uM"}, "U2OS [1]": {"tested_on": "U2OS", "experiment": "Incucyte cell viability with U2OS; also: filed as whole numbers so only -1 and 0 and 1 occur", "details": "human, 10 µM, compound concentration 10 uM"}, "U2OS [2]": {"tested_on": "U2OS", "experiment": "Multiplex assay against U2OS", "details": "human", "outline": "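Tubulin, mitochondrial-mass and membrane-permeability phenotypes are per cents of healthy-nucleus cells. Cells were gated by CellPathfinder machine learning into Hoechst high-intensity objects or normal cells, normal cells into healthy, pyknosed or fragmented nuclei, and pyknosed cells into mitotic or apoptotic. Before that, live cells stained at seeding with Hoechst33342, BioTracker Green Microtubule Cytoskeleton Dye, MitoTracker Red and Annexin V Alexa Fluor 680 were imaged on a CQ1 microscope at 37°C and 5% CO2 after compound addition.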"}, "[3]": {"details": "0 h, replicate number 2, timepoint 0 hours"}, "[4]": {"details": "24 h, replicate number 1, timepoint 24 hours"}, "[5]": {"details": "18 h, replicate number 1, timepoint 18 hours"}, "[6]": {"details": "12 h, 1 µM, compound concentration 1 uM, replicate 1"}, "[7]": {"details": "12 h, 1 µM, compound concentration 1 uM, replicate 2"}, "[8]": {"details": "12 h, 10 µM, compound concentration 10 uM, replicate 1"}, "[9]": {"details": "12 h, 10 µM, compound concentration 10 uM, replicate 2"}, "[10]": {"details": "24 h, 1 µM, compound concentration 1 uM, replicate 1"}, "[11]": {"details": "24 h, 1 µM, compound concentration 1 uM, replicate 2"}, "[12]": {"details": "24 h, 10 µM, compound concentration 10 uM, replicate 1"}, "[13]": {"details": "24 h, 10 µM, compound concentration 10 uM, replicate 2"}},
  "data": [
    {"smiles": "NC(=O)c1ccc2nc(-c3ccc(C4(N)CCC4)cc3)c(-c3ccccc3)n2n1", "note": "[BAY-1125976]", "values": [
      {"measurement": "Growth Rate", "setting": "Fibroblast; 0 h, replicate number 1, timepoint 0 hours", "value": 1},
      {"measurement": "Growth Rate", "setting": "Fibroblast; [3]", "value": 0},
      {"measurement": "Growth Rate", "setting": "Fibroblast; [4]", "value": 1},
      {"measurement": "Growth Rate", "setting": "HEK-293T; 6 h, replicate number 1, timepoint 6 hours", "value": 0},
      {"measurement": "Growth Rate", "setting": "HEK-293T; 12 h, replicate number 1, timepoint 12 hours", "value": 0},
      {"measurement": "Growth Rate", "setting": "HEK-293T; [5]", "value": 0},
      {"measurement": "Growth Rate", "setting": "HEK-293T; [4]", "value": 0},
      {"measurement": "Growth Rate", "setting": "U2OS [1]; [3]", "value": 0},
      {"measurement": "Growth Rate", "setting": "U2OS [1]; [5]", "value": 1},
      {"measurement": "Growth Rate", "setting": "U2OS [1]; [4]", "value": 1},
      {"measurement": "Population Apoptotic (%)", "setting": "U2OS [2]; [6]", "value": 52, "unit": "%"},
      {"measurement": "Population Healthy Nuclei (%)", "setting": "U2OS [2]; [6]", "value": 79, "unit": "%"},
      {"measurement": "Population Hoechst High Intensity Objects (%)", "setting": "U2OS [2]; [6]", "value": 6, "unit": "%"},
      {"measurement": "Population Mitochondria Different-Phenotype (%)", "setting": "U2OS [2]; [6]", "value": 19, "unit": "%"},
      {"measurement": "Population Mitotic Cells (%)", "setting": "U2OS [2]; [6]", "value": 47, "unit": "%"},
      {"measurement": "Population Normal (%)", "setting": "U2OS [2]; [6]", "value": 93, "unit": "%"},
      {"measurement": "Population Tubulin-Different-Phenotype (%)", "setting": "U2OS [2]; [6]", "value": 46, "unit": "%"},
      {"measurement": "Total Cell Count", "setting": "U2OS [2]; [6]", "value": 239},
      {"measurement": "Population Apoptotic (%)", "setting": "U2OS [2]; [7]", "value": 42, "unit": "%"},
      {"measurement": "Population Healthy Nuclei (%)", "setting": "U2OS [2]; [7]", "value": 80, "unit": "%"},
      {"measurement": "Population Hoechst High Intensity Objects (%)", "setting": "U2OS [2]; [7]", "value": 12, "unit": "%"},
      {"measurement": "Population Mitotic Cells (%)", "setting": "U2OS [2]; [7]", "value": 57, "unit": "%"},
      {"measurement": "Population Normal (%)", "setting": "U2OS [2]; [7]", "value": 87, "unit": "%"},
      {"measurement": "Population Tubulin-Different-Phenotype (%)", "setting": "U2OS [2]; [7]", "value": 35, "unit": "%"},
      {"measurement": "Total Cell Count", "setting": "U2OS [2]; [7]", "value": 109},
      {"measurement": "Population Apoptotic (%)", "setting": "U2OS [2]; [8]", "value": 66, "unit": "%"},
      {"measurement": "Population Healthy Nuclei (%)", "setting": "U2OS [2]; [8]", "value": 92, "unit": "%"},
      {"measurement": "Population Mitochondria Different-Phenotype (%)", "setting": "U2OS [2]; [8]", "value": 24, "unit": "%"},
      {"measurement": "Population Mitotic Cells (%)", "setting": "U2OS [2]; [8]", "value": 33, "unit": "%"},
      {"measurement": "Population Tubulin-Different-Phenotype (%)", "setting": "U2OS [2]; [8]", "value": 27, "unit": "%"},
      {"measurement": "Total Cell Count", "setting": "U2OS [2]; [8]", "value": 210},
      {"measurement": "Population Apoptotic (%)", "setting": "U2OS [2]; [9]", "value": 20, "unit": "%"},
      {"measurement": "Population Healthy Nuclei (%)", "setting": "U2OS [2]; [9]", "value": 88, "unit": "%"},
      {"measurement": "Population Hoechst High Intensity Objects (%)", "setting": "U2OS [2]; [9]", "value": 4, "unit": "%"},
      {"measurement": "Population Mitochondria Different-Phenotype (%)", "setting": "U2OS [2]; [9]", "value": 23, "unit": "%"},
      {"measurement": "Population Mitotic Cells (%)", "setting": "U2OS [2]; [9]", "value": 80, "unit": "%"},
      {"measurement": "Population Normal (%)", "setting": "U2OS [2]; [9]", "value": 95, "unit": "%"},
      {"measurement": "Population Tubulin-Different-Phenotype (%)", "setting": "U2OS [2]; [9]", "value": 18, "unit": "%"},
      {"measurement": "Total Cell Count", "setting": "U2OS [2]; [9]", "value": 165},
      {"measurement": "Population Apoptotic (%)", "setting": "U2OS [2]; [10]", "value": 42, "unit": "%"},
      {"measurement": "Population Healthy Nuclei (%)", "setting": "U2OS [2]; [10]", "value": 76, "unit": "%"},
      {"measurement": "Population Hoechst High Intensity Objects (%)", "setting": "U2OS [2]; [10]", "value": 5, "unit": "%"},
      {"measurement": "Population Mitochondria Different-Phenotype (%)", "setting": "U2OS [2]; [10]", "value": 18, "unit": "%"},
      {"measurement": "Population Mitotic Cells (%)", "setting": "U2OS [2]; [10]", "value": 57, "unit": "%"},
      {"measurement": "Population Normal (%)", "setting": "U2OS [2]; [10]", "value": 94, "unit": "%"},
      {"measurement": "Population Tubulin-Different-Phenotype (%)", "setting": "U2OS [2]; [10]", "value": 23, "unit": "%"},
      {"measurement": "Total Cell Count", "setting": "U2OS [2]; [10]", "value": 273},
      {"measurement": "Population Apoptotic (%)", "setting": "U2OS [2]; [11]", "value": 44, "unit": "%"},
      {"measurement": "Population Healthy Nuclei (%)", "setting": "U2OS [2]; [11]", "value": 77, "unit": "%"},
      {"measurement": "Population Hoechst High Intensity Objects (%)", "setting": "U2OS [2]; [11]", "value": 8, "unit": "%"},
      {"measurement": "Population Mitochondria Different-Phenotype (%)", "setting": "U2OS [2]; [11]", "value": 20, "unit": "%"},
      {"measurement": "Population Mitotic Cells (%)", "setting": "U2OS [2]; [11]", "value": 55, "unit": "%"},
      {"measurement": "Population Normal (%)", "setting": "U2OS [2]; [11]", "value": 91, "unit": "%"},
      {"measurement": "Population Tubulin-Different-Phenotype (%)", "setting": "U2OS [2]; [11]", "value": 13, "unit": "%"},
      {"measurement": "Total Cell Count", "setting": "U2OS [2]; [11]", "value": 124},
      {"measurement": "Population Apoptotic (%)", "setting": "U2OS [2]; [12]", "value": 33, "unit": "%"},
      {"measurement": "Population Hoechst High Intensity Objects (%)", "setting": "U2OS [2]; [12]", "value": 1, "unit": "%"},
      {"measurement": "Population Mitochondria Different-Phenotype (%)", "setting": "U2OS [2]; [12]", "value": 31, "unit": "%"},
      {"measurement": "Population Mitotic Cells (%)", "setting": "U2OS [2]; [12]", "value": 66, "unit": "%"},
      {"measurement": "Population Normal (%)", "setting": "U2OS [2]; [12]", "value": 98, "unit": "%"},
      {"measurement": "Population Tubulin-Different-Phenotype (%)", "setting": "U2OS [2]; [12]", "value": 30, "unit": "%"},
      {"measurement": "Total Cell Count", "setting": "U2OS [2]; [12]", "value": 258},
      {"measurement": "Population Apoptotic (%)", "setting": "U2OS [2]; [13]", "value": 7, "unit": "%"},
      {"measurement": "Population Healthy Nuclei (%)", "setting": "U2OS [2]; [13]", "value": 87, "unit": "%"},
      {"measurement": "Population Hoechst High Intensity Objects (%)", "setting": "U2OS [2]; [13]", "value": 5, "unit": "%"},
      {"measurement": "Population Mitochondria Different-Phenotype (%)", "setting": "U2OS [2]; [13]", "value": 28, "unit": "%"},
      {"measurement": "Population Mitotic Cells (%)", "setting": "U2OS [2]; [13]", "value": 92, "unit": "%"},
      {"measurement": "Population Normal (%)", "setting": "U2OS [2]; [13]", "value": 94, "unit": "%"},
      {"measurement": "Population Tubulin-Different-Phenotype (%)", "setting": "U2OS [2]; [13]", "value": 25, "unit": "%"},
      {"measurement": "Total Cell Count", "setting": "U2OS [2]; [13]", "value": 213}
    ]}
  ]
}
